# Reference: ChEMBL document CHEMBL3596120, “Discovery of natural alkaloid bouchardatine as a novel inhibitor of adipogenesis/lipogenesis in 3T3-L1 adipocytes” (Bioorg Med Chem, 2015)
# Activity calls are given as the source filed them. No cut-off for these calls is given here.
# Columns and labels:
# [1] = tested on: 3T3-L1; assay: Activation of AMPK in mouse 3T3L1 cells assessed as increase in ACC Ser79 phosphorylation at 0.2 mM after 9 days by Western blot method; type: cell-based
# Summary of the method: (§1)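 Mouse 3T3-L1 cells taken through the differentiation protocol, with compound or DMSO vehicle given from day 0 and renewed at day 3. Cells lysed on ice for 0.5 h in RIPA with PMSF, Na3VO4, NaF and protease inhibitors, then centrifuged at 12,000g. Lysates run on 12% SDS-PAGE and transferred to PVDF. Blots probed overnight at 4 °C and detected with HRP secondary. Bands quantified by optical density against GAPDH. Three independent experiments.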
# [2] = tested on: 3T3-L1; assay: Increase in AMPKalpha Thr172 phosphorylation in mouse 3T3L1 cells at 0.2 mM after 9 days by Western blot method; type: cell-based; summary of the method: as §1
# [3] = tested on: 3T3-L1; assay: Effect on in AMPKalpha protein expression in mouse 3T3L1 cells at 25 uM after 0.5 to 4 hrs by Western blot method; type: functional, cell-based
# [4] = tested on: 3T3-L1; assay: Inhibition of adipogenesis in mouse 3T3L1 cells assessed as reduction in triglyceride content at 0.2 mM by colorimetric assay; type: functional, cell-based
# [5] = Reduction in C/EBPalpha protein expression in mouse 3T3L1 cells at 0.2 mM after 3 days by Western blot method; type: functional, cell-based; conditions: 3T3-L1; summary of the method: as §1
# [6] = Reduction in PPARgamma protein expression in mouse 3T3L1 cells at 0.2 mM after 3 days by Western blot method; type: functional, cell-based; conditions: 3T3-L1
# Summary of the method: (§2)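 3T3-L1 preadipocytes grown in DMEM with 10% FBS at 37 °C under 5% CO2. Differentiation starts 2 days post-confluence (day 0) with IBMX, 100 ng/mL dexamethasone and insulin for 3 d, then insulin in 10% FBS/DMEM for 3 d, then basic medium for 3 d. Compound is added on day 0 and renewed at day 3. Vehicle control receives the same volume of DMSO.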
# [7] = Reduction in SCD1 protein expression in mouse 3T3L1 cells at 0.2 mM after 3 days by Western blot method; type: functional, cell-based; conditions: 3T3-L1; summary of the method: as §2
# [8] = Reduction in FAS protein expression in mouse 3T3L1 cells at 0.2 mM after 3 days by Western blot method; type: functional, cell-based; conditions: 3T3-L1; summary of the method: as §2
# [9] = Reduction in SREBP-1c protein expression in mouse 3T3L1 cells at 0.2 mM after 3 days by Western blot method; type: functional, cell-based; conditions: 3T3-L1; summary of the method: as §2
smiles,measurement,setting,value
NC(=O)c1ncn([C@@H]2O[C@H](CO)[C@@H](O)[C@H]2O)c1N,Activity,[1],Active
same,Activity,[2],Active
same,Activity,[3],inactive
same,Activity,[4],Active
same,Activity,[5],Active
same,Activity,[6],Active
same,Activity,[7],Active
same,Activity,[8],Active
same,Activity,[9],Active
